Compounds with a hit are over-represented: about 2.9% of the library has one in this group of screens.
SENP8 block-1: inhibitors of human SENP8 protease | Q96LD8 | recombinant SENP8, Nedd8 substrate fluorescence | inhibition, % at 20 µM | hit rate 0.64% among 360,000 | AID 602440; in the data active means inhibition mostly above about 40%, no sharp cut-off; inactive means mostly below about 27%
SENP7 inh: SENP7 protease inhibition | Q9BQF6 | recombinant SENP7, Z-RLRGG-aminoluciferin luminescence, 40 min | inhibition, % at 5 µM | hit rate 1.5% among 330,000 | AID 434973;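 active means inhibition above about 50% at the single test dose, limit read from the data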;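 further: plate controls were DMSO with enzyme for no effect and no enzyme buffer wells for full effect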
SENP1 inh: blocks the human SENP1 SUMO protease catalytic domain; Q9P0U3; recombinant SENP1 catalytic domain, CyPet-SUMO1-YPet FRET cleavage; inhibition, % at 10 µM; hit rate 0.21% among 360,000; AID 624204;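 active means inhibition at least 30% at 10 µM, raw YFP signal under a set limit, fluorescence ratio 0.5 to 1.5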;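 further: 0% = enzyme with DMSO and 100% = no enzyme wells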
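Material – human SENP1 catalytic domain · Input – SENP1 enzyme, 20 pM final · Compound dosing – single concentration of 10 µM compound, 0.5% DMSO final · Timing – enzyme reaction for 50 min at room temperature, dark · Measured by – FRET fluorescence in CFP and YFP emission channels · Control set – no-enzyme wells low, DMSO-plus-enzyme wells high control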
HSP90 inh: blocks HSP90-mediated luciferase refolding in reticulocyte lysate | Rabbit reticulocyte lysate, luciferase refolding luminescence, 3 h | inhibition, % at 5.6 µM | hit rate 0.91% among 290,000;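 active means inhibition above the screen-wide mean plus 3 SD, computed separately per campaign, cut at about 16% in these data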;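 further: 0% = DMSO wells and 100% = 60 µM geldanamycin wells; inhibitors lower the luminescence because luciferase stays unfolded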
SENP8 block-2: inhibitors of human SENP8 protease | Q96LD8 | purified SENP8, Z-RLRGG-aminoluciferin cleavage, luminescence | inhibition, % at 10 µM | hit rate 1.2% among 330,000; in the data active means inhibition above about 50%
SENP6 inh: blocks the human protease SENP6; inhibition, % at 10 µM; hit rate 1.8% among 330,000; Q9GZR1; AID 2599; Recombinant SENP6 catalytic domain, aminoluciferin luminescence;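 active means inhibition above about 50% at the single tested dose, limit read from the data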;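 further: plate controls were DMSO wells with enzyme for no effect and DMSO wells lacking enzyme for full effect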
Target sequence (Q9GZR1 628-1112 limits assumed): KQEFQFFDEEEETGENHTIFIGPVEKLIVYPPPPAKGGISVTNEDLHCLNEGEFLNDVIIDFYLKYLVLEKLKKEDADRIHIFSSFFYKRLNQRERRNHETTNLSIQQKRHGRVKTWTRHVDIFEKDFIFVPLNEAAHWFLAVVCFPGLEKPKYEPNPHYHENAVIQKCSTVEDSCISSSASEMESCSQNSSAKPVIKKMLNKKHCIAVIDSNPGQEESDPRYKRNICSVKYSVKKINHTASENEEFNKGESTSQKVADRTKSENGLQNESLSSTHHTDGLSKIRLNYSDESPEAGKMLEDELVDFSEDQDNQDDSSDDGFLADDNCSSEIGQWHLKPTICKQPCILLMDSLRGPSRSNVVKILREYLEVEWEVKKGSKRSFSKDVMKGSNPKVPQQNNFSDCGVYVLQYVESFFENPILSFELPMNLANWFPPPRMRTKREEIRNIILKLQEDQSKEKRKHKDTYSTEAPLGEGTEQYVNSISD
HSP90 inh confirm: confirmation of HSP90 inhibitors; shares compounds with HSP90 inh; rabbit reticulocyte lysate, luciferase refolding luminescence, 3 h; inhibition, % at 5.9 µM; hit rate 64% among 2,300; AID 1846; in the data active means inhibition above about 18%;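 further: 0% = vehicle wells and 100% = reference inhibitor wells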
FLuc counter: blocks native firefly luciferase in HSP90 counter-screen. AID 1847. hit rate 48% among 2,300. purified native firefly luciferase, luminescence. shares compounds with HSP90 inh. inhibition, % at 5.9 µM;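 active means inhibition above the mean inhibition of all tested sample wells plus 3 SD, cut at about 10% in these data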;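 further: 0% = DMSO with luciferase and 100% = wells lacking luciferase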
* = called active by the depositor; ! = a repeat was not active.

How did Nc1nnc(-c2ccccc2[N+](=O)[O-])o1 do in these assays?
SENP8 block-1: -10; SENP7 inh: -8; SENP1 inh: 0; HSP90 inh: 30*; SENP8 block-2: -10; SENP6 inh: 10; HSP90 inh confirm: -2; FLuc counter: -9

How did CCn1c(-c2ccccc2)csc1=Nc1ccc(O)cc1 do in these assays?
SENP8 block-1: 9; SENP7 inh: -5; SENP1 inh: 2; HSP90 inh: -4; SENP8 block-2: 0; SENP6 inh: 2

Results for CCO[C@@H]1OC(C(=O)N2CCN(Cc3ccc4c(c3)OCO4)CC2)=C[C@H](c2ccc(C(F)(F)F)cc2)[C@H]1CCCO ?
SENP8 block-1: 2; SENP7 inh: -11; SENP1 inh: 0; HSP90 inh: 24*; SENP8 block-2: -11; SENP6 inh: -18; HSP90 inh confirm: 4; FLuc counter: -2

What do the screens show for `Cc1c(CC(=O)N[C@H](C(=O)O)C(C)C)c(=O)oc2cc3c(cc12)CCC(C)(C)O3`?
SENP8 block-1: -273; SENP7 inh: -5; SENP1 inh: -1; HSP90 inh: 27*; SENP8 block-2: -7; SENP6 inh: 13; HSP90 inh confirm: 35*; FLuc counter: 14*

Results for COc1ccc(C(=O)c2coc3ccc(O)c(CN4CCCC4)c23)cc1 ?
SENP8 block-1: 26; SENP7 inh: 8; SENP1 inh: 2; HSP90 inh: 50*; SENP8 block-2: 7; SENP6 inh: -20; HSP90 inh confirm: 0; FLuc counter: -5

Results for CCc1ccc(O)c(N=Cc2ccccc2O)c1 ?
SENP8 block-1: 21; SENP7 inh: -2; SENP1 inh: 15; HSP90 inh: -1; SENP8 block-2: 9; SENP6 inh: -2

How did O=C(CN1CCN(c2ccccc2)CC1)N1N=CCC1c1ccccc1 (stereo not given) do in these assays?
SENP8 block-1: 15; SENP7 inh: 2; SENP1 inh: 1; HSP90 inh: 39*; SENP8 block-2: -2; SENP6 inh: -31; HSP90 inh confirm: -9; FLuc counter: -9

How did CCCOc1ccc(/C=N/Nc2ccc(C(=O)O)cc2)c(OCCC)c1 do in these assays?
SENP8 block-1: -429; SENP1 inh: -13; HSP90 inh: 29*; HSP90 inh confirm: 44*; FLuc counter: 48*

What do the screens show for `CCOC(=O)c1csc(NC(=O)c2ccccc2)n1`?
SENP8 block-1: 7; SENP7 inh: 2; SENP1 inh: 0; HSP90 inh: -1; SENP8 block-2: -5; SENP6 inh: -5

What do the screens show for `CNC[C@@H]1Oc2cc(Br)ccc2S(=O)(=O)N([C@@H](C)CO)C[C@@H]1C`?
SENP8 block-1: 7; SENP1 inh: 1

Results for COC(=O)c1ccccc1NC(=O)Nc1cccs1 ?
SENP8 block-1: -42; SENP7 inh: -7; SENP1 inh: -1; HSP90 inh: -2; SENP8 block-2: -8; SENP6 inh: -5

What do the screens show for `C=CCn1c(C)cc(C(=O)COc2ncnc3sccc23)c1C`?
SENP8 block-1: -24; SENP7 inh: 9; SENP1 inh: -51; HSP90 inh: 18*; SENP8 block-2: -3; SENP6 inh: -10; HSP90 inh confirm: 45*; FLuc counter: 33*

Results for O=C(Nc1ccc(Cl)cn1)c1ccc(-c2ccc(Cl)c(Cl)c2)o1 ?
SENP8 block-1: -201; SENP7 inh: -1; SENP1 inh: 3; HSP90 inh: -2; SENP8 block-2: -1; SENP6 inh: -6

How did Cc1cc(/C=N/NC(=O)c2cccs2)c(C)n1-c1ccccc1 do in these assays?
SENP8 block-1: -60; SENP7 inh: 32; SENP1 inh: 0; HSP90 inh: 57*; SENP8 block-2: 44; SENP6 inh: -29; HSP90 inh confirm: 71*; FLuc counter: 66*

How did O=C(c1ccc(NS(=O)(=O)c2cccc(F)c2)cc1)N1CCCCC1 do in these assays?
SENP8 block-1: -5; SENP7 inh: -8; SENP1 inh: 0; HSP90 inh: 24*; SENP8 block-2: -2; SENP6 inh: -7; HSP90 inh confirm: -9; FLuc counter: -11

How did Cc1ccc(C(=O)NCCc2cccs2)cc1 do in these assays?
SENP8 block-1: 2; SENP7 inh: 12; SENP1 inh: 1; HSP90 inh: 55*; SENP8 block-2: 5; SENP6 inh: -27; HSP90 inh confirm: 74*; FLuc counter: 62*

How did COCCn1c(C)c(C)c2c(NCCc3ccccc3)ncnc21 do in these assays?
SENP8 block-1: -2; SENP7 inh: 10; SENP1 inh: -2; HSP90 inh: 60*; SENP8 block-2: 21; SENP6 inh: 16; HSP90 inh confirm: 63*; FLuc counter: 63*

Results for O=C(/C=C/c1cccc(F)c1)Nc1nccs1 ?
SENP8 block-1: -32; SENP7 inh: 46; SENP1 inh: -1; HSP90 inh: -9; SENP8 block-2: 26; SENP6 inh: 40

How did Cc1ccc(OCc2nnnn2-c2ccccc2)cc1 do in these assays?
SENP8 block-1: 12; SENP7 inh: 0; SENP1 inh: 1; HSP90 inh: 75*; SENP8 block-2: -8; SENP6 inh: 7; HSP90 inh confirm: 1; FLuc counter: -2

How did Cc1cc2nc3ccc(=[N+](C)C)cc-3sc2cc1N do in these assays?
SENP8 block-1: 57*; SENP1 inh: 13; HSP90 inh: 82*; HSP90 inh confirm: 89*; FLuc counter: 38*

How did CCn1cc(C2=NC(C(C)C)CO2)c2ccccc21 (stereo not given) do in these assays?
SENP8 block-1: -13; SENP7 inh: 4; SENP1 inh: 4; HSP90 inh: 0; SENP8 block-2: -4; SENP6 inh: 0
